In ChEMBL document CHEMBL1255300, “Pharmacodynamics of the antibacterial effect and emergence of resistance to tomopenem, formerly RO4908463/CS-023, in an in vitro pharmacokinetic model of Staphylococcus aureus infection” (Antimicrob Agents Chemother, 2008):
Active and inactive are the calls of the source. No cut-off for these calls is given here.

Legend:
Staphylococcus aureus [1] = experiment: Antibacterial activity against methicillin-resistant Staphylococcus aureus 33815 infected in in vitro pharmacokinetic model assessed as reduction in viable count at 750 mg, iv every 8 hrs measured after 48 hrs using 10^6 CFU/ml inoculum; format: functional
In short: (§1)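 Single-compartment dilutional in vitro PK model, 37°C, stirred, in 10% Mueller-Hinton broth. […] Inoculum 10^6 CFU/ml from a 24-h plate culture was added 45 min before dosing. Viable counts by spiral plating on nutrient agar with β-lactamase neutralization. Log change was taken from time 0; detection limit 10^2 CFU/ml; at least triplicate.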

Staphylococcus aureus [2] = experiment: Antibacterial activity against methicillin-resistant Staphylococcus aureus 33829 in in vitro pharmacokinetic model assessed as viable count at 4 times of MIC; format: functional
In short: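 Preexposure population analysis: time-zero model samples plated on nutrient agar without drug and with drug at multiples of the 10% broth MIC. Growth reported as log CFU/ml, detection limit 2 log10.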

Staphylococcus aureus [3] = experiment: Antibacterial activity against methicillin-resistant Staphylococcus aureus 33820 infected in in vitro pharmacokinetic model assessed as reduction in viable count at 750 mg, iv every 8 hrs measured after 24 hrs using 10^6 CFU/ml inoculum; format: functional; in short: as §1
Staphylococcus aureus [4] = experiment: Antibacterial activity against methicillin-resistant Staphylococcus aureus 33815 infected in in vitro pharmacokinetic model assessed as time required to 99% killing at 750 mg, iv every 8 hrs using 10^8 CFU/ml inoculum; format: functional
In short: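 T99 and T99.9 were taken as the times for the count to fall 99% or 99.9% from time 0, using serial viable counts over 48 h. Inoculum was 10^8 CFU/ml, grown overnight in the model before dosing.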

Staphylococcus aureus [5] = experiment: Antibacterial activity against methicillin-sensitive Staphylococcus aureus 5956 infected in in vitro pharmacokinetic model assessed as reduction in viable count at 750 mg, iv every 8 hrs measured after 12 hrs using 10^6 CFU/ml inoculum; format: functional
Staphylococcus aureus [6] = experiment: Antibacterial activity against methicillin-resistant Staphylococcus aureus 33827 infected in in vitro pharmacokinetic model assessed as reduction in viable count at 750 mg, iv every 8 hrs measured after 48 hrs using 10^6 CFU/ml inoculum; format: functional
In short: (§2)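 Single-compartment dilutional in vitro PK model, 10% Mueller-Hinton broth, 37°C, stirred, dilution 132 ml/h. […] Inoculum 10^6 CFU/ml (added 45 min pre-dose) or 10^8 CFU/ml (run overnight). Viable counts by spiral plating, beta-lactamase neutralization, detection limit 10^2 CFU/ml. At least triplicate.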

Staphylococcus aureus [7] = experiment: AUBKC (0 to 48 hrs) in methicillin-resistant Staphylococcus aureus 33922 infected in in vitro pharmacokinetic model at 1500 mg, iv every 8 hrs using 10^6 CFU/ml inoculum; format: functional
In short: (§3)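 Single-compartment dilutional in vitro PK model at 37°C in 10% Mueller-Hinton broth, stirred, flow 132 ml/h. […] Inoculum 10^6 CFU/ml added 45 min before dosing, or 10^8 CFU/ml run overnight. Viable counts with β-lactamase neutralisation. AUBKC by log-linear trapezoidal rule, at least triplicate.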

Staphylococcus aureus [8] = experiment: AUBKC (0 to 24 hrs) in methicillin-resistant Staphylococcus aureus 33827 infected in in vitro pharmacokinetic model at 1500 mg, iv every 8 hrs using 10^6 CFU/ml inoculum; format: functional; in short: as §3
Staphylococcus aureus [9] = experiment: Antibacterial activity against methicillin-resistant Staphylococcus aureus 33922 infected in in vitro pharmacokinetic model assessed as reduction in viable count at 1500 mg, iv every 8 hrs measured after 36 hrs using 10^8 CFU/ml inoculum; format: functional
Staphylococcus aureus [10] = experiment: T>MIC for 1-log drop in count in methicillin-resistant Staphylococcus aureus 33829 in in vitro pharmacokinetic model after 24 hrs using 10^6 CFU/ml inoculum; format: functional
Staphylococcus aureus [11] = experiment: Antibacterial activity against methicillin-resistant Staphylococcus aureus 33820 infected in in vitro pharmacokinetic model assessed as reduction in viable count at 1500 mg, iv every 8 hrs measured after 36 hrs using 10^6 CFU/ml inoculum; format: functional; in short: as §1
Staphylococcus aureus [12] = experiment: T>MIC for 1-log drop in count in methicillin-sensitive Staphylococcus aureus 5956 in in vitro pharmacokinetic model after 24 hrs using 10^8 CFU/ml inoculum; format: functional
Staphylococcus aureus [13] = experiment: Antibacterial activity against methicillin-resistant Staphylococcus aureus 33922 infected in in vitro pharmacokinetic model assessed as reduction in viable count at 1500 mg, iv every 8 hrs measured after 12 hrs using 10^8 CFU/ml inoculum; format: functional
Staphylococcus aureus [14] = experiment: Antibacterial activity against methicillin-resistant Staphylococcus aureus 33815 infected in in vitro pharmacokinetic model assessed as reduction in viable count at 1500 mg, iv every 8 hrs measured after 36 hrs using 10^8 CFU/ml inoculum; format: functional
In short: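 PK model at 37°C in 10% MHB. […] A 0.5 McFarland suspension (1 ml) was added and the model run overnight to reach 10^8 CFU/ml before dosing. Counts were spiral-plated on nutrient agar with β-lactamase. Change in log CFU/ml was measured from time 0; at least triplicate.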

Staphylococcus aureus [15] = experiment: T>MIC for 3-log drop in count in methicillin-resistant Staphylococcus aureus 33922 in in vitro pharmacokinetic model after 24 hrs using 10^6 CFU/ml inoculum; format: functional
Staphylococcus aureus [16] = experiment: Antibacterial activity against methicillin-resistant Staphylococcus aureus 33829 assessed as viable count at 4 times of MIC after 48 hrs using 10^6 CFU/ml inoculum; format: functional, organism-based
Staphylococcus aureus [17] = experiment: T>MIC for 4-log drop in count in methicillin-resistant Staphylococcus aureus 33820 in in vitro pharmacokinetic model after 24 hrs using 10^6 CFU/ml inoculum; format: functional
Staphylococcus aureus [18] = experiment: Antibacterial activity against methicillin-resistant Staphylococcus aureus 33921 infected in in vitro pharmacokinetic model assessed as time required to 99.9% killing at 750 mg, iv every 8 hrs using 10^6 CFU/ml inoculum; format: functional
Staphylococcus aureus [19] = experiment: AUBKC (0 to 48 hrs) in methicillin-resistant Staphylococcus aureus 33815 infected in in vitro pharmacokinetic model at 1500 mg, iv every 8 hrs using 10^8 CFU/ml inoculum; format: functional; in short: as §3
Staphylococcus aureus [20] = experiment: AUBKC (0 to 24 hrs) in methicillin-sensitive Staphylococcus aureus 5956 infected in in vitro pharmacokinetic model at 750 mg, iv every 8 hrs using 10^6 CFU/ml inoculum; format: functional
Staphylococcus aureus [21] = experiment: Antibacterial activity against methicillin-resistant Staphylococcus aureus 33922 infected in in vitro pharmacokinetic model assessed as reduction in viable count at 1500 mg, iv every 8 hrs measured after 12 hrs using 10^6 CFU/ml inoculum; format: functional
Staphylococcus aureus [22] = experiment: AUBKC (0 to 24 hrs) in methicillin-sensitive Staphylococcus aureus 5956 infected in in vitro pharmacokinetic model at 1500 mg, iv every 8 hrs using 10^6 CFU/ml inoculum; format: functional
Staphylococcus aureus [23] = experiment: Antibacterial activity against methicillin-resistant Staphylococcus aureus 33921 infected in in vitro pharmacokinetic model assessed as reduction in viable count at 750 mg, iv every 8 hrs measured after 12 hrs using 10^6 CFU/ml inoculum; format: functional; in short: as §2
Staphylococcus aureus [24] = experiment: T>MIC for 1-log drop in count in methicillin-resistant Staphylococcus aureus 33922 in in vitro pharmacokinetic model after 24 hrs using 10^8 CFU/ml inoculum; format: functional
Staphylococcus aureus [25] = experiment: Antibacterial activity against methicillin-resistant Staphylococcus aureus 33827 infected in in vitro pharmacokinetic model assessed as reduction in viable count at 750 mg, iv every 8 hrs measured after 48 hrs using 10^8 CFU/ml inoculum; format: functional; in short: as §2

Question: `C[C@@H](O)[C@H]1C(=O)N2C(C(=O)O)=C(S[C@H]3C[C@@H](C(=O)N4CC[C@H](NC(=O)CNC(=N)N)C4)N(C)C3)[C@H](C)[C@H]12` [TOMOPENEM] was tested. Which log10CFU/ml (Staphylococcus aureus [1]) did it give?
Answer: The log10CFU/ml was 4.2.

Question: And the log10CFU/ml (Staphylococcus aureus [2])?
Answer: Its log10CFU/ml is 5.4.

Question: What about the log10CFU/ml (Staphylococcus aureus [3]) of the same compound?
Answer: Its log10CFU/ml is 4.2.

Question: And the Time (Staphylococcus aureus [4])?
Answer: Its Time is 16 h.

Question: And the log10CFU/ml (Staphylococcus aureus [5])?
Answer: Its log10CFU/ml is 4.1.

Question: What about the log10CFU/ml (Staphylococcus aureus [6]) of the same compound?
Answer: The log10CFU/ml was 3.3.

Question: What about the AUBC (Staphylococcus aureus [7]) of the same compound?
Answer: The AUBC was 16.9 log10CFU/ml.hr.

Question: What about the AUBC (Staphylococcus aureus [8]) of the same compound?
Answer: Its AUBC is 28.1 log10CFU/ml.hr.

Question: And the log10CFU/ml (Staphylococcus aureus [9])?
Answer: Its log10CFU/ml is 5.2.

Question: And the “fT>MIC” value (Staphylococcus aureus [10])?
Answer: The value was 16.8%.

Question: What about the log10CFU/ml (Staphylococcus aureus [11]) of the same compound?
Answer: The log10CFU/ml was 3.8.

Question: And the “fT>MIC” value (Staphylococcus aureus [12])?
Answer: Its value is 3.4%.

Question: What about the log10CFU/ml (Staphylococcus aureus [13]) of the same compound?
Answer: Its log10CFU/ml is 1.5.

Question: And the log10CFU/ml (Staphylococcus aureus [14])?
Answer: Its log10CFU/ml is 3.9.

Question: And the “fT>MIC” value (Staphylococcus aureus [15])?
Answer: Its value is 9.4%.

Question: And the Activity (Staphylococcus aureus [16])?
Answer: The Activity was “Active”.

Question: What about the “fT>MIC” value (Staphylococcus aureus [17]) of the same compound?
Answer: Its value is 36.2%.

Question: What about the Time (Staphylococcus aureus [18]) of the same compound?
Answer: Its Time is 12 h.

Question: And the AUBC (Staphylococcus aureus [19])?
Answer: The AUBC was 152.6 log10CFU/ml.hr.

Question: What about the AUBC (Staphylococcus aureus [20]) of the same compound?
Answer: The AUBC was 27.6 log10CFU/ml.hr.

Question: What about the log10CFU/ml (Staphylococcus aureus [21]) of the same compound?
Answer: Its log10CFU/ml is 4.2.

Question: What about the AUBC (Staphylococcus aureus [22]) of the same compound?
Answer: The AUBC was 22.7 log10CFU/ml.hr.

Question: What about the log10CFU/ml (Staphylococcus aureus [23]) of the same compound?
Answer: The log10CFU/ml was 3.6.

Question: What about the “fT>MIC” value (Staphylococcus aureus [24]) of the same compound?
Answer: Its value is 2%.

Question: And the log10CFU/ml (Staphylococcus aureus [25])?
Answer: Its log10CFU/ml is 5.9.
